Results as given in PubChem BioAssay.
Inconclusive results are not listed.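 Rule for the calls, unless noted: active = growth inhibition above 25% in both replicates, a cutoff set 3 SD above the mean; inconclusive = above 25% in only one replicate; inactive = the rest.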

Experiments:
[1] = OD615 S. cerevisiae growth inhibition, permissive medium, pilot counter-assay, permissive growth control for S. cerevisiae lifespan shortening project (AID 705); details: OD615, 24 h, at 10 µM, stronger effect = higher value
How it was run: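 System – S. cerevisiae with engineered DeaD lifespan system · Buffer or medium – SC raffinose/galactose permissive medium · Schedule – cells pre-grown 4 h, then 24 h compound exposure, 30 °C humidified · Technique – culture turbidity as optical density at 615 nm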

[2] = Restrictive medium S. cerevisiae growth inhibition, OD615, pilot screen of yeast lifespan reduction project, restrictive growth control (AID 706;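 active = growth inhibition above a set limit, 3 SD over mean compound inhibition, in both replicates, cut at about 43% in these data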;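 note: modified DeaD lifespan yeast strain shifted to restrictive glucose medium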); details: OD615, 48 h, at 10 µM, stronger effect = higher value
How it was run: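 Material: engineered S. cerevisiae DeaD strain / Medium: glucose-based CSMM-D restrictive medium / Compound: single dose of 10 µM compound final, 0.25% DMSO / Timing: 4 h pre-incubation, 48 h exposure at 30 °C / Technique: OD615 absorbance reading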

[3] = viability gain of MRP-1-high H69AR cells under doxorubicin, pilot screen, MRP-1 activator project, CellTiter-Glo, duplicate (AID 807;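 active = viability increase at or above a cutoff of the median across tested compounds plus 3 SD, cut at about 8.5% in these data, passing the limit was not always enough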;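 note: compound pretreatment 18-22 h then 72 h combined with doxorubicin; 0% = doxorubicin alone and 100% = vehicle without doxorubicin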); details: H69AR viability with doxorubicin, CellTiter-Glo luminescence; at 10 µM; stronger effect = higher value
[4] = growth suppression of beta-catenin knockout HCT116, pilot screen, human colon tumor cells (AID 823;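 active = cell viability at or below a set limit in both duplicate runs, the limit being the all-compound median minus 4 SD, cut at about 23% in these data, passing the limit was not always enough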;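 note: 0% = wells killed by 20 µM Hyamine and 100% = untreated DMSO cell wells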); details: CellTiter-Glo, 60 h, at 10 µM, stronger effect = lower value
[5] = growth suppression of PTEN-deleted HCT116, pilot screen, cell-based, HCT116 clonal line, CellTiter-Glo (AID 824;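 active = viability at or below 27.92% in each of two runs, the all-compound median minus 4 SD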;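 note: 0% = 20 µM Hyamine control and 100% = vehicle cell control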); details: 60 h, at 10 µM, stronger effect = lower value
[6] = inhibitors of the yeast RAM network, pilot screen, dse1pr::URA3 reporter, 5-FOA selection (AID 869;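 active = inhibition over a set limit, the all-compound mean plus 3 SD, in both replicate runs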;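 note: 0% = DMSO wells with no growth and 100% = 10 µM 1-NA-PP1 with full growth; RAM network block rescues cells from 5-FOA so hits raise OD615 growth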); details: S. cerevisiae dse1pr::URA3 5-FOA growth, OD615, 2 d; at 10 µM; stronger effect = higher value; strain carries analog-sensitive mutant Cbk1 kinase
[7] = RAM signaling pathway blockade in yeast – S. cerevisiae, Pdr1DBD-CYC8 efflux-inhibited sensitized strain, primary screen (AID 1298;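 active = RAM network inhibition above 8.4% in each of two replicates, 3 SD over the compound average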;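 note: 0% = DMSO untreated cells without growth and 100% = 10 µM 1-NA-PP1 full growth; higher means more yeast growth rescued from 5-FOA killing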); details: S. cerevisiae cbk1-as DSE1-URA3 strain, 5-FOA growth OD615, 2 d; at 50 µM; stronger effect = higher value

O=C(NCC1COc2ccccc2O1)C1C2C=CC3(CN(Cc4ccccc4Cl)C(=O)C13)O2 (configuration not stated)
inactive: growth inhibition [1] -6.06% | growth inhibition [2] -7.88% | viability increase [3] -1% | viability [4] 84.2% | viability [5] 84% | inhibition [6] 1.02% | RAM network inhibition [7] 0%

O=C1C(=O)N(CCCn2ccnc2)C(c2cccnc2)/C1=C(/O)c1ccc(Cl)cc1 (configuration not stated)
inactive: growth inhibition [1] -11.6% | growth inhibition [2] -4.88% | viability increase [3] -0.32% | viability [4] 97.2% | viability [5] 98.6% | inhibition [6] 0.905% | RAM network inhibition [7] 1.1%

CCC1CCCCN1Cc1ccc(OC)c(OC)c1 (configuration not stated)
inactive: growth inhibition [1] -7.04% | growth inhibition [2] -8.04% | viability increase [3] -2.09% | viability [4] 87.8% | viability [5] 96.9% | inhibition [6] 2.01% | RAM network inhibition [7] -1.61%

CCOc1ccc(N(CC(=O)NC2CCCC2)S(=O)(=O)c2c(C)noc2C)cc1
inactive: growth inhibition [1] -12.7% | growth inhibition [2] -2.85% | viability increase [3] -2.27% | viability [4] 97.4% | viability [5] 94.9% | inhibition [6] 3.61% | RAM network inhibition [7] 8.02%

O=C(O)C1CCC(=O)N1C1c2ccccc2Oc2ccccc21 (configuration not stated)
inactive: growth inhibition [1] 4.23% | growth inhibition [2] 4.63% | viability increase [3] 0.41% | viability [4] 96% | viability [5] 98.9% | inhibition [6] 0.57% | RAM network inhibition [7] 5.25%

CC(C)Oc1ccc(/C(O)=C2/C(=O)C(=O)N(CCCN3CCOCC3)C2c2ccncc2)cc1 (configuration not stated)
inactive: growth inhibition [1] -3.48% | growth inhibition [2] -4.07% | viability increase [3] -3.89% | viability [4] 93.3% | viability [5] 89.3% | inhibition [6] 0.95% | RAM network inhibition [7] -0.41%

COc1ccc(N(CC(=O)Nc2nc3ccc(C)cc3s2)S(=O)(=O)c2c(C)nn(C)c2C)cc1
inactive: growth inhibition [1] -5.89% | growth inhibition [2] -16.3% | viability increase [3] -7.24% | viability [4] 64.9% | viability [5] 57.1% | inhibition [6] 1.33% | RAM network inhibition [7] 6.79%

C=CCn1c(=O)c(C(=O)Nc2ccccc2OC)c(O)c2ccccc21
inactive: growth inhibition [1] 1.44% | growth inhibition [2] -2.46% | viability increase [3] -2.69% | viability [4] 104% | viability [5] 90.1% | inhibition [6] 2.31% | RAM network inhibition [7] 1.39%

Cc1onc(-c2ccccc2Cl)c1C(=O)Nc1nnc(C(C)C)s1
inactive: growth inhibition [1] 1.52% | growth inhibition [2] 4.5% | viability increase [3] -1.44% | viability [4] 93.4% | viability [5] 95.7% | inhibition [6] -0.23% | RAM network inhibition [7] 4.37%

Cc1ccc2oc(=O)n(CC(=O)O)c2c1
inactive: growth inhibition [1] -6.32% | growth inhibition [2] 5.35% | viability increase [3] -0.21% | viability [4] 98.6% | viability [5] 93.7% | inhibition [6] 1.27% | RAM network inhibition [7] -1.2%

CC(O)c1cccc(NC(=O)CCC(=O)O)c1 (configuration not stated)
inactive: growth inhibition [1] 0.85% | growth inhibition [2] -3.43% | viability increase [3] -2.35% | viability [4] 98.9% | viability [5] 95.4% | inhibition [6] 1.97% | RAM network inhibition [7] -1.13%

CC/C(=C\C(=O)c1ccncc1)Nc1ccc(O)cc1
inactive: growth inhibition [1] -4.59% | growth inhibition [2] 8.96% | viability increase [3] -3.41% | viability [4] 92.8% | viability [5] 83.7% | inhibition [6] 1.58% | RAM network inhibition [7] 2.31%

Cc1cc(C)cc(N(CC(=O)NCC2CCCO2)S(=O)(=O)c2c(C)noc2C)c1 (configuration not stated)
inactive: growth inhibition [1] -12.5% | growth inhibition [2] -8.86% | viability increase [3] -1.25% | viability [4] 102% | viability [5] 90.5% | inhibition [6] 2.89% | RAM network inhibition [7] 1.84%

CC1(C)CC(=O)C(=CN2CCN(C(=O)c3ccco3)CC2)C(=O)C1
inactive: growth inhibition [1] -20.6% | growth inhibition [2] -9.23% | viability increase [3] 0.72% | viability [4] 100% | viability [5] 90.3% | inhibition [6] 2.93% | RAM network inhibition [7] 3.19%

CCOC(=O)Cn1c(=O)oc2cc(S(=O)(=O)N3CCCc4ccccc43)ccc21
inactive: growth inhibition [1] -8.26% | growth inhibition [2] -5.77% | viability increase [3] -1.08% | viability [4] 88.2% | viability [5] 96% | inhibition [6] 2.77% | RAM network inhibition [7] 6.73%

CCCC(=O)c1ccc(N2CCCCCC2)c(F)c1
inactive: growth inhibition [1] -13.2% | growth inhibition [2] -2.93% | viability increase [3] 3.64% | viability [4] 85.9% | viability [5] 87.3% | inhibition [6] 1.73% | RAM network inhibition [7] 1.5%

CCOC(=O)N1CCN(C(=O)CSc2nnc(Cn3c(=O)sc4ccccc43)n2C)CC1
inactive: growth inhibition [1] -12.9% | growth inhibition [2] -13% | viability increase [3] -2.25% | viability [4] 98.4% | viability [5] 95.8% | inhibition [6] 1.69% | RAM network inhibition [7] 1.9%

CC(CCc1ccco1)NC(=O)c1cc2c(-c3ccccc3F)nn(C)c2s1 (configuration not stated)
inactive: growth inhibition [1] -0.025% | growth inhibition [2] 5.7% | viability increase [3] 1.04% | viability [4] 83.3% | viability [5] 78.7% | inhibition [6] 1.15% | RAM network inhibition [7] -0.15%

C=CCN(C1CCCCC1)S(=O)(=O)c1ccc2c(c1)oc(=O)n2C
inactive: growth inhibition [1] -16.7% | growth inhibition [2] -11.6% | viability increase [3] -4.14% | viability [4] 86.5% | viability [5] 80.4% | inhibition [6] 2.28% | RAM network inhibition [7] 6%

COc1cc(NC(=O)c2cc3c(C)nc4ccccc4c3o2)cc(OC)c1OC
inactive: growth inhibition [1] 7.32% | growth inhibition [2] 13.2% | viability increase [3] -5.18% | viability [4] 86.2% | viability [5] 86.7% | inhibition [6] 0.93% | RAM network inhibition [7] 0.97%

CSCCC(NC(=O)c1c(C)oc2c1CCCC2)C(=O)O (configuration not stated)
inactive: growth inhibition [1] -2.84% | growth inhibition [2] -12.1% | viability increase [3] -0.78% | viability [4] 98.5% | viability [5] 95.9% | inhibition [6] 1.46% | RAM network inhibition [7] 0.21%

COc1ccc(NC(=O)C2CCCN(S(=O)(=O)c3cccc4cccnc34)C2)cc1 (configuration not stated)
inactive: growth inhibition [1] -12.6% | growth inhibition [2] 4.72% | viability increase [3] -0.46% | viability [4] 88.2% | viability [5] 85.5% | inhibition [6] 2.36% | RAM network inhibition [7] 6.27%

CC(C)N(C(=O)CSc1nc2c([nH]1)c(=O)n(C)c(=O)n2C)c1ccccc1
inactive: growth inhibition [1] -4.33% | growth inhibition [2] -12.7% | viability increase [3] 1.94% | viability [4] 106% | viability [5] 102% | inhibition [6] 1.22% | RAM network inhibition [7] 6.3%

COc1ccc(OCCNS(=O)(=O)c2ccccc2)cc1
inactive: growth inhibition [1] -18.1% | growth inhibition [2] -18.5% | viability increase [3] 0.87% | viability [4] 94.5% | viability [5] 97.2% | inhibition [6] 0.965% | RAM network inhibition [7] 1.42%

CC(=O)c1c(C)nc2ccc(Br)cc2c1C(=O)O
inactive: growth inhibition [1] -10.2% | growth inhibition [2] 8.3% | viability increase [3] -1.9% | viability [4] 98.2% | viability [5] 97.4% | inhibition [6] 1.79% | RAM network inhibition [7] 1.15%

Cc1nc(CCNC(=O)COc2ccccc2)cs1
inactive: growth inhibition [1] -11% | growth inhibition [2] -3.25% | viability increase [3] -0.26% | viability [4] 103% | viability [5] 96.5% | inhibition [6] 1.14% | RAM network inhibition [7] 7.03%

Cc1noc(C)c1S(=O)(=O)N(CC(=O)N1CCc2ccccc21)c1ccc(C(C)C)cc1
inactive: growth inhibition [1] -4.56% | growth inhibition [2] -7.38% | viability increase [3] -5.04% | viability [4] 86.7% | viability [5] 82.5% | inhibition [6] 1.3% | RAM network inhibition [7] 5.36%

COc1ccc(-c2nc(CS(=O)CC(=O)NCC3CCCO3)c(C)o2)cc1 (configuration not stated)
inactive: growth inhibition [1] -7.51% | growth inhibition [2] 15.5% | viability increase [3] -2.38% | viability [4] 97.8% | viability [5] 102% | inhibition [6] -0.795% | RAM network inhibition [7] 4.03%

CCOC(=O)c1ccc(N2C(=O)C3CC=C(C)CC3C2=O)cc1 (configuration not stated)
inactive: growth inhibition [1] -9.14% | growth inhibition [2] -14.8% | viability increase [3] -0.33% | viability [4] 97.1% | viability [5] 91.8% | inhibition [6] 1.07% | RAM network inhibition [7] 1.75%

CC(=O)c1cccc(NC(=O)Nc2cc3sccc3n2C)c1
inactive: growth inhibition [1] 10.3% | growth inhibition [2] 10.1% | viability increase [3] -3.17% | viability [4] 98.2% | viability [5] 95.9% | inhibition [6] 0.69% | RAM network inhibition [7] 5.08%

Cc1ccccc1N1C(=O)c2cccc3c(N(C)CCO)ccc(c23)C1=O
inactive: growth inhibition [1] 5.99% | growth inhibition [2] -6.49% | viability increase [3] -3.91% | viability [4] 104% | viability [5] 90.4% | inhibition [6] 2.26% | RAM network inhibition [7] 2.12%

O=C(CSc1nnc2ccccn12)N1CCc2ccccc2C1
inactive: growth inhibition [1] -8.87% | growth inhibition [2] 0.78% | viability increase [3] -0.88% | viability [4] 99.7% | viability [5] 93.2% | inhibition [6] 1.54% | RAM network inhibition [7] 2.11%

COC(=O)c1cc(COc2ccc3c4c(c(=O)oc3c2)CCCC4)c(C)o1
inactive: growth inhibition [1] 2.28% | growth inhibition [2] 5.14% | viability increase [3] -0.68% | viability [4] 103% | viability [5] 100% | inhibition [6] 0.985% | RAM network inhibition [7] 3.78%

COc1ccc(-n2c(Cc3cccn3C)nnc2SCC(=O)Nc2ccc3c(c2)OCCO3)cc1
inactive: growth inhibition [1] 4.97% | growth inhibition [2] 8.29% | viability increase [3] -1.74% | viability [4] 103% | viability [5] 94.6% | inhibition [6] 1.61% | RAM network inhibition [7] 6.11%

CCCCOc1ccc(-c2nc(-c3cccnc3)no2)cc1
inactive: growth inhibition [1] -3.21% | growth inhibition [2] 4.81% | viability increase [3] 4.19% | viability [4] 68.4% | viability [5] 82.9% | inhibition [6] 0.07% | RAM network inhibition [7] 2.29%

O=C(NCCSCc1ccco1)c1ccc(CN2CCOCC2)cc1
inactive: growth inhibition [1] -10.4% | growth inhibition [2] -27% | viability increase [3] -1.57% | viability [4] 101% | viability [5] 99.7% | inhibition [6] 1.59% | RAM network inhibition [7] 2.06%
